Shown are actives, neighbours in structure and some others; about 2.9% of the full set was active somewhere.
SENP7 inh: SENP7 protease inhibitors, primary screen, biochemical, luminescence, uHTS. Sentrin-specific protease 7 (Homo sapiens), Q9BQF6. recombinant SENP7, Z-RLRGG-aminoluciferin luminescence, 40 min. inhibition, % at 5 µM. actives 1.5% (n = 330,000);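 active means inhibition above about 50% at the single test dose, limit read from the data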;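 further: plate controls were DMSO with enzyme for no effect and no enzyme buffer wells for full effect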
Target sequence (Q9BQF6 706-1050 limits assumed): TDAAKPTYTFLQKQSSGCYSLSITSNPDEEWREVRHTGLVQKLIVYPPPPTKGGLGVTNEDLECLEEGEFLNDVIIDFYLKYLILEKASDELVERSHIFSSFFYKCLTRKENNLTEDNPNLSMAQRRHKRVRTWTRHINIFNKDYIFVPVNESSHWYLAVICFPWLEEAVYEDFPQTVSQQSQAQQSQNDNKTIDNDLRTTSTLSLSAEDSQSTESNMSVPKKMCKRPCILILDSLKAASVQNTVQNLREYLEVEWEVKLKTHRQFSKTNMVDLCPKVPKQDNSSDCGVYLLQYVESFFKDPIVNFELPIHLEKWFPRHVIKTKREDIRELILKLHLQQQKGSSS
SENP8 block-1: SENP8 protease inhibitors, primary screen, biochemical, luminescence | purified SENP8, Z-RLRGG-aminoluciferin cleavage | inhibition, % at 10 µM | actives 1.2% (n = 330,000); in the data active means inhibition above about 50%
Target sequence (Q96LD8 whole entry, looked up): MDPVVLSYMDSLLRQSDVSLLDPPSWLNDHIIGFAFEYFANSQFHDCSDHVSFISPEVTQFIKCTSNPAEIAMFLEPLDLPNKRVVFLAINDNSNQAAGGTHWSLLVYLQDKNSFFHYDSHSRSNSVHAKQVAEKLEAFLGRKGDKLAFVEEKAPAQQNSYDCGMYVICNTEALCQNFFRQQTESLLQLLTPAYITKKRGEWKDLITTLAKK
SENP6 inh: SENP6 protease inhibitors, primary screen, biochemical, luminescence, uHTS; Sentrin-specific protease 6 (Homo sapiens), Q9GZR1; Recombinant SENP6 catalytic domain, aminoluciferin luminescence; inhibition, % at 10 µM; actives 1.8% (n = 330,000); AID 2599, 2010;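 active means inhibition above about 50% at the single tested dose, limit read from the data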;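 further: plate controls were DMSO wells with enzyme for no effect and DMSO wells lacking enzyme for full effect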
SENP8 block-2: human SENP8 protease inhibitors, primary screen, biochemical, fluorescence, Nedd8 protein substrate, uHTS | inhibition, % at 20 µM | AID 602440, 2012 | recombinant SENP8 | actives 0.64% (n = 360,000); in the data active means inhibition mostly above about 40%, no sharp cut-off; inactive means mostly below about 27%
SENP1 inh: human SENP1 catalytic domain inhibitors, primary screen, biochemical, FRET, uHTS. inhibition, % at 10 µM. Sentrin-specific protease 1 (Homo sapiens), Q9P0U3. actives 0.21% (n = 360,000). recombinant SENP1 catalytic domain, CyPet-SUMO1-YPet FRET cleavage;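 active means inhibition at least 30% at 10 µM, raw YFP signal under a set limit, fluorescence ratio 0.5 to 1.5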;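 further: 0% = enzyme with DMSO and 100% = no enzyme wells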
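Material – human SENP1 catalytic domain · Input – SENP1 enzyme, 20 pM final · Compound dosing – single concentration of 10 µM compound, 0.5% DMSO final · Timing – enzyme reaction for 50 min at room temperature, dark · Measured by – FRET fluorescence in CFP and YFP emission channels · Control set – no-enzyme wells low, DMSO-plus-enzyme wells high control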
Apaf-1 inh: inhibitors of human Apaf-1 apoptosome, primary screen, biochemical, DEVD-Rh110 fluorescence, uHTS. reconstituted apoptosome caspase-3 activity. inhibition, % at 20 µM. actives 0.71% (n = 330,000). AID 489030, 2010; active means inhibition of at least 40% at 20 µM;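 further: plate controls were DMSO wells for no effect and DEVD-CHO caspase inhibitor wells for full effect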
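System: Apoptosome proteins | Medium: Hepes pH 7.5 with detergent and BSA | Also added: Cytochrome c trigger plus (Z-DEVD)2-Rh110 caspase-3 substrate | Incubation: 30 min compound preincubation, 50 min activation, room temperature | Detection: Rhodamine 110 fluorescence at Ex 480/Em 540 nm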
Apaf-1 inh conf: Apaf-1 inhibitors, single-dose retest, confirmation, biochemical, fluorescence, DEVD-Rh110, 20 µM | shares compounds with Apaf-1 inh | reconstituted apoptosome, caspase-3 DEVD-Rh110 fluorescence | inhibition, % at 20 µM | actives 25% (n = 1,800);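 active means mean inhibition of at least 40% at 20 µM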;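 further: plate controls were DMSO wells for no effect and DEVD-CHO caspase inhibitor control wells for full effect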
Rh110 interf inh: Rh110 fluorescence interference by putative Apaf-1 inhibitors, confirmation, artefact control for Apaf-1 inhibitor project, biochemical, 20 µM. quenched caspase reaction. 1,800 tested, under 10 active. shares compounds with Apaf-1 inh. activation (fluorescence interference), % at 20 µM;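 active means signal rise of 40% or more at 20 µM, treated as a fluorescence artifact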
Fluor interf inh: fluorescence interference of Apaf-1 inhibitor hits, dose response, artefact control for Apaf-1 inhibitor project; shares compounds with Apaf-1 inh; fluorescence interference counterscreen, Apaf-1 assay format; IC50, µM; 460 tested, under 10 active; AID 588538, 2011; call rule not given here
Active calls of the source: *; . = no result given.

SMILES | SENP7 inh | SENP8 block-1 | SENP6 inh | SENP8 block-2 | SENP1 inh | Apaf-1 inh | Apaf-1 inh conf | Rh110 interf inh | others
COCCc1ccc(OC2(C)CCN(Cc3cccc(OCOC)c3)C2)cc1 (stereo unspecified) | . | . | . | 1 | -3 | . | . | .
C#CCOCCOCCOCCNc1nc(N2CCN(C(=O)Cn3cc(CC(C)O)nn3)CC2)nc(N2CCN(C(=O)[C@H](CCCCN)n3cc(CCCC)nn3)CC2)n1 (stereo partly specified) | . | . | . | 20 | -1 | . | . | .
COC(=O)C1=C(C)N(Cc2ccccc2)C(=NCCc2cccnc2)N[C@H]1c1ccc(Br)cc1 | -13 | -4 | -24 | 9 | -2 | 51* | 11 | 0
Cc1ccc(S(=O)(=O)N(C)C[C@H]2Oc3cc(C#Cc4ccccc4)ccc3S(=O)(=O)N([C@H](C)CO)C[C@@H]2C)cc1 | . | . | . | -153 | -58 | . | . | .
CCc1ccccc1OC[C@@H](O)CN[C@H]1CCCc2ccccc21 | -4 | -2 | 13 | 16 | 2 | 46* | 1 | -3
CN1C(=O)c2cccc3c(S(=O)(=O)NCc4ccco4)ccc1c23 | 12 | 9 | 10 | -439 | 8 | 55* | 16 | 3
COc1cc(/C=C2\SC(=O)NC2=O)ccc1Oc1ccc([N+](=O)[O-])cc1[N+](=O)[O-] | 5 | -3 | 5 | 17 | 4 | -7 | . | .
CCOC(=O)/C(=N\Nc1ccc(Br)cc1)N1CC(C)OC(C)C1 (stereo unspecified) | -1 | -9 | -20 | 14 | 1 | -4 | . | .
O=[N+]([O-])c1c(Nc2ccccn2)cc(Cl)c2nonc12 | 95* | 43 | 87* | 68* | -2 | 91* | 28 | -2
Fc1ccc(-[n+]2nc(Nc3ccccc3)sc2-c2c3ccccc3cc3ccccc23)cc1 | -6 | -34 | -30 | -66 | -18 | 42* | 15 | 4
C=C(C)C(=O)OCC(O)COc1ccc(C(C)(C)c2ccc(OCC(O)COC(=O)C(=C)C)cc2)cc1 (stereo unspecified) | -2 | -7 | -10 | 18 | 1 | 31 | . | .
CCOc1ccc(NC(=O)c2c[nH]n3c(=O)cc(C4CCN(C(=O)OC(C)(C)C)CC4)nc23)cc1 | -11 | -4 | -20 | -23 | 1 | 40* | 26 | 4
COc1ccccc1OCC(=O)NCC1CCCN(C(=O)c2ccccc2SC)C1 (stereo unspecified) | -2 | -9 | -8 | 0 | -2 | 51* | 10 | -1
CC(C)(C)c1ccc(/C=N/Nc2cccc(C(=O)O)c2)cc1 | -3 | 27 | 10 | -18 | 0 | 8 | . | .
O=C(CSc1nc2[nH]ncc2c(=O)[nH]1)Nc1cc(C(F)(F)F)ccc1Cl | . | . | . | 6 | 0 | . | . | .
Cc1ccccc1CC(=O)N1CCC(CCC(=O)NC2CC2)CC1 | . | . | . | 2 | 1 | . | . | .
C#CCOCCOCCOCCNc1nc(N2CCN(C(=O)CCCCCCCCCCNC(=O)[C@H]([C@@H](C)CC)n3cc(CCCCCN)nn3)CC2)nc(N2CCN(C(=O)CCCCCCCCCCNC(=O)[C@H](CO)n3cc(CCCCCN)nn3)CC2)n1 | 4 | -9 | -10 | 24 | 0 | 71* | 48* | 9 | Fluor interf inh=>100
COc1cccc2c1C(=O)c1c(O)c3c(c(O)c1C2=O)C[C@@](O)(C(=O)CO)C[C@@H]3O[C@H]1C[C@H](N)[C@H](O)[C@H](C)O1 | 13 | 9 | 7 | 26 | 97* | 58* | 61* | 0 | Fluor interf inh=>100
COc1cc2c(cc1OC)C(c1cc3cccc(C)c3[nH]c1=O)N(C(=O)c1ccco1)CC2 (stereo unspecified) | -1 | -12 | -9 | -14 | -1 | 16 | . | .
O=c1ccn([C@@H]2O[C@H](CNCc3c(OCc4ccccc4F)ccc4ccccc34)[C@@H](O)[C@H]2O)c(=O)[nH]1 | . | . | . | 16 | 2 | . | . | .
COc1ccc(CN(C)C(=O)c2cc(S(=O)(=O)NCc3ccccc3)ccc2C)c(OC)c1 | 2 | 1 | -5 | -1 | 1 | 61* | 40* | 11 | Fluor interf inh=>100
CC1CC=CCC1(CO)CO (stereo unspecified) | . | . | . | 10 | 1 | . | . | .
CCOC(=O)N1CCN(C2=C(NS(=O)(=O)c3ccccc3)C(=O)c3ccccc3C2=O)CC1 | 19 | 14 | 32 | 54* | 2 | 48* | 24 | 0
OC(c1cc(C(F)(F)F)nc2c(C(F)(F)F)cccc12)C1CCCCN1 (stereo unspecified) | 4 | -4 | -4 | 15 | 0 | 48* | 27 | 2
CCOc1cc(/C=C2/C(=O)N(c3ccccc3)N=C2C)ccc1OC(=O)c1cccs1 | 18 | -6 | 20 | 38 | 3 | 69* | 33 | 4
Cn1c(=O)c2c(ncn2CC(=O)OCCCC(=O)c2ccc(Br)cc2)n(C)c1=O | 3 | -1 | -20 | 6 | -1 | -1 | . | .
C=CCn1c(COc2cccc(C)c2)nnc1SC(C)C(=O)NC1CC1 (stereo unspecified) | -9 | -1 | -14 | 19 | 1 | 41* | 47* | 6 | Fluor interf inh=>100
COc1c(O)cc2c(c1O)C1OC(CO)C(O)C(O)C1OC2=O (stereo unspecified) | -6 | -5 | -6 | 9 | 0 | 3 | . | .
CC1(c2nnnn2-c2ccc3c(c2)OCCO3)CCC(=O)N1Cc1ccc(F)cc1 (stereo unspecified) | . | . | . | 10 | -1 | . | . | .

High-throughput results deposited in PubChem BioAssay by Sanford-Burnham Center for Chemical Genomics.
